From ChEMBL document CHEMBL1667787, “Synthesis and in vitro cytotoxicity evaluation of some fluorinated hexahydropyrimidine derivatives” (Bioorg Med Chem Lett, 2011)

Experiment: Cytotoxicity against human COLO320 cells after 72 hrs by Alamar Blue assay
Format: functional, cell-based
Conditions: COLO 320, 72 h
Method in brief: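 COLO 320 HSR cells (ATCC) kept in RPMI 1640 with 10% FBS, bicarbonate, pyruvate, Hepes and antibiotics at 37 °C, 5% CO2. Seeded 1 × 10^4 cells/well, attached 24 h, then exposed 72 h to compound or DMSO vehicle. AlamarBlue added 1:10, incubated overnight at 37 °C, fluorescence read at 560 nm excitation/590 nm emission. Triplicates, means; IC50 by linear regression.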

Compared with COc1ccc([C@H]2NC(=S)N[C@@](O)(C(F)(F)F)[C@@H]2C(=O)c2cccs2)cc1, COc1ccc([C@H]2NC(=S)N[C@@](O)(C(F)(F)F)[C@@H]2C(=O)c2ccco2)cc1 is 6.5-fold lower in IC50: 75 µM for the first, 11.5 µM for the second. The second is the more potent here.

CCOC(=O)[C@@H]1[C@@H](c2cccc(C#N)c2)NC(=S)N[C@@]1(O)C(F)(F)F and CCOC(=O)[C@@H]1[C@@H](c2cccc(O)c2)NC(=S)N[C@@]1(O)C(F)(F)F cannot be ordered by IC50: greater than 100 µM for the first, greater than 100 µM for the second.

First: CCOC(=O)C1=C(C(F)(F)F)NC(SCC(=O)c2ccc(C(F)(F)F)cc2)NC1c1ccc2c(c1)OCO2 (stereo unspecified)
Second: CCOC(=O)C1=C(C(F)(F)F)NC(=S)NC1c1ccc2c(c1)OCO2 (stereo unspecified)
The IC50 of the first is 1.5-fold lower: 8.1 µM for the first, 12.2 µM for the second. The first is the more potent here.

First: O=C(c1ccco1)[C@@H]1[C@@H](c2ccccc2)NC(=S)N[C@@]1(O)C(F)(F)F
Second: O=C(c1ccco1)[C@@H]1[C@@H](c2cccc(O)c2)NC(=S)N[C@@]1(O)C(F)(F)F
The IC50 of the first is lower: 63 µM for the first, greater than 100 µM for the second.

Compared with COC(=O)[C@@H]1[C@@H](c2cccc(O)c2)NC(=S)N[C@@]1(O)C(F)(F)F, O=C(c1cccs1)[C@@H]1[C@@H](c2cccc(O)c2)NC(=S)N[C@@]1(O)C(F)(F)F is lower in IC50: greater than 100 µM for the first, 72 µM for the second.

CCOC(=O)[C@@H]1[C@@H](c2ccc3c(c2)OCO3)NC(=S)N[C@@]1(O)C(F)(F)F and O=C(c1cccs1)[C@@H]1[C@@H](c2ccc3c(c2)OCO3)NC(=S)N[C@@]1(O)C(F)(F)F are within 1.5-fold of each other in IC50: 75 µM for the first, 62.5 µM for the second.

CCOC(=O)[C@@H]1[C@@H](c2ccccc2Br)NC(=S)N[C@@]1(O)C(F)(F)F and CCOC(=O)[C@@H]1[C@@H](c2ccc(F)cc2)NC(=S)N[C@@]1(O)C(F)(F)F are within 1.5-fold of each other in IC50: 73 µM for the first, 75 µM for the second.

Going from O=C(c1ccco1)[C@@H]1[C@@H](c2ccc3c(c2)OCO3)NC(=S)N[C@@]1(O)C(F)(F)F to O=C(c1ccc2ccccc2c1)[C@@H]1[C@@H](c2ccc3c(c2)OCO3)NC(=S)N[C@@]1(O)C(F)(F)F, the IC50 falls from 67 µM to 9.9 µM (6.8-fold).
